Screening data from PubChem BioAssay.
Shown are actives, neighbours in structure and some others; about 3.5% of the full set was active somewhere.
RGS4 block: RGS4 inhibitors, primary screen, cell-based, HEK293 M3R inducible RGS4, calcium flux | Regulator of G-protein signaling 4 (Homo sapiens), P49798 | Fluo-4 calcium flux; stronger effect = higher value; triggered by carbachol at its EC20 | B-score at 10 µM | 0.45% of 310,000 active;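 active means B-score, a plate-corrected calcium signal, over three deviations above library mean, with baseline fluorescence within five deviations of library mean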;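 further: RGS4 expression induced by doxycycline in cells with stable M3 receptor; B-score is computed from the integrated fluorescence ratio over baseline after carbachol; higher B-score means a larger calcium signal and so more RGS4 inhibition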
Target sequence (P49798 whole entry, looked up): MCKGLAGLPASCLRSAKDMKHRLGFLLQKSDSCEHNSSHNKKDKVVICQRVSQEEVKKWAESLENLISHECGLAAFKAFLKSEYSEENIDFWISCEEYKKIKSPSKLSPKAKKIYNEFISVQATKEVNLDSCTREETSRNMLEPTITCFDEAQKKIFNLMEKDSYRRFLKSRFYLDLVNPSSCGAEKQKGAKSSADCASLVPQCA
RGS4 act: RGS4 potentiators or activators, primary screen, cell-based, HEK293 M3R inducible RGS4, calcium flux; B-score at 10 µM; carbachol calcium flux Fluo4; stronger effect = lower value; AID 463111, 2010; 0.92% of 310,000 active;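 active means B-score of the integrated calcium signal more than 4 SD below the library mean, with starting fluorescence not abnormally high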;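 further: negative B-score means reduced calcium response which marks RGS4 activation or potentiation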
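System: HEK293 FlpIn-TREx cells, stable M3R, doxycycline-inducible RGS4. Timing: overnight RGS4 induction, 30 min dye load 37 °C, 20 min compound RT. Also added: carbachol, ECmax concentration. Measured by: Fluo4 fluorescence kinetic imaging of calcium. Evaluation: integrated calcium ratio converted to B score.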
MrgX1 ag: agonists of human MrgX1 receptor, primary screen, HEK293 cells, Fluo-4 calcium flux. B-score at 10 µM. AID 588627, 2011. 0.44% of 310,000 active. Fluo-4 calcium fluorescence, agonist mode; stronger effect = higher value. Mas-related G-protein coupled receptor member X1 (Homo sapiens), Q96LB2;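 active means calcium response B-score plate-corrected fluorescence ratio at least 3 library SD, with starting fluorescence B-score inside 5 SD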
Target sequence (Q96LB2 whole entry, looked up): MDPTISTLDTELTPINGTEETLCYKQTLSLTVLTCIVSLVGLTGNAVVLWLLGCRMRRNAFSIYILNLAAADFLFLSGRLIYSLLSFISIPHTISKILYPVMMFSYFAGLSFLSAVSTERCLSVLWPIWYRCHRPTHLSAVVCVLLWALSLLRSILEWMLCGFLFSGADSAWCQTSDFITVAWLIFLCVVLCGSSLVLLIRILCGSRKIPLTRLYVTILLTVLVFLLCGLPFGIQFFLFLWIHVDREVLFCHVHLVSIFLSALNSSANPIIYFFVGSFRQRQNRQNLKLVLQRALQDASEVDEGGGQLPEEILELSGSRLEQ
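Test system: HEK293 cells stably expressing human MrgX1 receptor; Input: fifteen thousand cells per well; Dosing: compound delivered in addition one of three; Schedule: overnight seeding, then 1 h dark dye loading; Technique: Fluo-4 NW calcium fluorescence; Measure: B-scored fluorescence response ratio; Controls: positive and negative controls per plate.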
MrgX1 PAM: positive allosteric modulators of MrgX1, primary screen, HEK293 cells, Fluo-4 calcium flux; Mas-related G-protein coupled receptor member X1 (Homo sapiens), Q96LB2; FDSS; stronger effect = higher value; B-score at 10 µM; 0.63% of 310,000 active;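 active means plate-corrected calcium response at least 3 library SD above typical, normal starting fluorescence, not activating the receptor alone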;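 further: compound read alongside a low EC10 to EC30 dose of BAM8-22 agonist; peak minus trough fluorescence over baseline measured at the second addition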
MrgX1 antag: antagonists of human MrgX1 receptor, primary screen, HEK293 cells, Fluo-4 calcium flux | BAM8-22 antagonism; stronger effect = lower value | 1.3% of 310,000 active | Mas-related G-protein coupled receptor member X1 (Homo sapiens), Q96LB2 | B-score at 10 µM;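 active means calcium-response B-score plate-corrected more than 3 library SD below zero, starting fluorescence within 5 deviations, no agonist response on first addition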;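 further: peak minus trough fluorescence over baseline after final BAM8-22 challenge near maximal dose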
Numbers stand for hits; i = inactive; nt = no result given.

SMILES | RGS4 block | RGS4 act | MrgX1 ag | MrgX1 PAM | MrgX1 antag
CCn1cc(/C=N\NC(=O)c2ccccc2Cl)cn1 | i | i | i | i | i
Cc1ccc(C(NC(=O)N2CCCC2)C(Cl)Cl)cc1F (configuration not stated) | i | i | i | i | -4.8
O=C1CC(NCCC2=CCCCC2)C(=O)N1c1cccc(Cl)c1Cl (configuration not stated) | i | i | i | i | i
O=C(Nc1cccc(C(F)(F)F)c1)N1CCC(c2nc(-c3ccc(F)cc3)no2)CC1 | i | -9.3 | i | i | i
O=C(Nc1ccc2nccnc2c1)Nc1ccccc1Cl | i | i | i | i | i
Cc1ccc(C(=O)NCC#N)cc1 | i | i | i | i | i
CC(Oc1ccc(Cl)cc1Cl)c1nc(-c2ccc(NC(=O)c3ccncc3)cc2)no1 (configuration not stated) | i | i | i | i | -5.25
O=C(CCCCC(=O)NCCc1ccccc1)NCCc1ccccc1 | i | i | i | i | i
O=C(CN(CCc1ccccc1)Cc1ccccc1)Oc1ccccc1P(=O)(O)O | i | i | i | i | i
CCOC(=O)C1(CCOc2ccccc2)CCN(Cc2ccc(COC)o2)CC1 | i | i | 32.5 | i | i
O=C(O)CC/C(=N\Nc1ccc([N+](=O)[O-])cc1)c1ccccc1 | i | i | i | i | -5.89
O=C(COC(=O)C12CC3CC(CC(C3)C1)C2)Nc1nc2c(F)c(F)c(F)cc2s1 | i | i | i | i | i
CC(=O)N1N=C(c2ccncc2)CC1c1ccccc1O (configuration not stated) | i | i | i | i | -7.5
O=C(O)C/C(=C\c1ccc2c(c1)OCO2)c1nc2ccccc2s1 | i | i | i | i | i
CCOc1ccc(NC(=S)NC(=O)c2cncc(Br)c2)cc1 | i | i | i | i | i
Cc1ccnc(NC(=O)CSc2ccc3c(c2)OCCO3)c1 | i | -7.3 | i | i | i
CCc1ccc([C@@H]2CC=C(C(=O)O)[C@H](c3ccccc3F)N2S(=O)(=O)c2ccc(C)cc2)cc1 | nt | nt | i | 6.8 | i
CN1CCN(C(=O)CCCN2C(=O)/C(=C/c3cccc(Br)c3)SC2=S)CC1 | i | -7.16 | nt | nt | nt
Cc1ccc(NS(=O)(=O)c2c(C)[nH]c(C)c2C(=O)N2CCCCC2)cc1Cl | i | i | i | i | i
C[C@H](NC(=O)c1nc[nH]c1C(=O)NCCCCCNC(=O)OC(C)(C)C)C(=O)OCc1ccccc1 | i | -7.83 | i | 7.76 | i
Cc1ccc(-c2nc(CSCC(=O)N3CCCC3)c(C)o2)cc1 | i | i | i | i | i
CCOC(=O)N1CCN(C(=O)CSCC(=O)Nc2nc(-c3ccccc3)cs2)CC1 | i | i | i | i | i
COc1ccc(C2CC(c3ccc(Br)cc3)=NN2C(=O)c2cccnc2)cc1 (configuration not stated) | i | i | i | i | i
O=C(Nc1ccc(NC(=O)c2ccc(Cl)c(S(=O)(=O)N3CCOCC3)c2)cc1)c1ccccc1 | i | i | i | i | i
COc1ccc(-c2cn(-c3ccc(OC)cc3)c3[n+]2-c2ccccc2CC3)cc1 | i | i | i | i | -7.9
SMILES | RGS4 block | RGS4 act | MrgX1 ag | MrgX1 PAM | MrgX1 antag
CN(C)S(=O)(=O)c1cccc(C(=O)OCC(=O)Nc2sccc2C(N)=O)c1 | i | i | i | i | -4.97
CCN1C(=O)CSC1=Nc1cccc(C(=O)O)c1 | i | i | i | i | i
CCC(C)(C)NC(=O)C(c1ccco1)N(C(=O)Cn1nnc2ccccc21)c1ccc2c(c1)OCO2 (configuration not stated) | i | i | i | 8.9 | i
CCOC(=O)C(C(=O)OCC)C(C(=O)OCC)N1CCOCC1 (configuration not stated) | i | i | 31.3 | i | i
COCCn1c(Cc2ccccc2)nnc1SCC(=O)N1CCCCC1C (configuration not stated) | i | i | i | i | -8.2
COc1ccc(OC)c(/C=C2\SC(N3CCCCC3)=NC2=O)c1 | i | i | i | i | i
CCOc1ccc(NC(=O)c2c(NC(=O)CNCCN3CCOCC3)sc3c2CCC3)cc1 | i | i | i | i | i
Brc1ccc(-c2c[n+]3c(n2-c2ccccc2)SCC3)cc1 | i | i | i | i | i
CCc1ccc(S(=O)(=O)/N=C2/C=C(Sc3ncn[nH]3)C(=O)c3ccccc32)cc1 | nt | nt | i | 7 | i
Cc1ccc(C2C=C(c3ccccc3)Nc3ncnn32)cc1 (configuration not stated) | i | i | i | 7.81 | i
CCc1cc2c3c(c(=O)oc2cc1OC(C)C(=O)O)CCCC3 (configuration not stated) | i | i | i | i | i
CC(=O)N1CCN(c2ccc(NC(=O)C(C)Oc3ccc(Cl)cc3Cl)cc2)CC1 (configuration not stated) | i | i | i | i | -7.1
O=C(c1nc2ccccn2c1CN1CCCC(c2nc3ccccc3o2)C1)N1CCCC1 (configuration not stated) | i | i | i | i | i
CCCCN(C)CCCNC(=O)c1cn(CC)c2ccc(S(=O)(=O)N3CCc4ccccc4C3)cc2c1=O | i | -7.7 | i | i | i
COc1ccc(CNC(=O)CCS(=O)(=O)c2ccc3c(c2)CC(C)N3C(=O)C2CC2)cc1 (configuration not stated) | i | i | i | i | i
CCn1c(Cc2cccs2)nnc1SCC(=O)Nc1ccc(OC)c(OC)c1 | i | i | i | i | -4.7
CN1CCCN(c2ncnc3scc(-c4ccc(F)cc4)c23)CC1 | i | i | i | i | i
Cc1ccc(N2CCN(S(=O)(=O)c3ccc(Cl)s3)CC2C)cc1 (configuration not stated) | i | i | i | i | i
Cc1ccc2[nH]cc(CCNS(=O)(=O)c3ccc(F)cc3)c2c1 | i | i | i | i | i
CN(C)c1cc[n+](CC(=O)N2c3ccccc3Sc3ccccc32)cc1 | i | -8.07 | i | i | i
CCN(CC)CCOC(=O)c1ccc(NC(=O)/C=C/c2cccs2)cc1 | i | -7.1 | i | i | i
CCc1ccccc1N(CC(=O)NC1CCCCC1)C(=O)CCCC(=O)Nc1ccccn1 | i | i | i | i | i
O=C(NCc1ccccc1)c1sc(=S)n2c1[nH]c(=O)c1ccccc12 | i | i | 50.9 | i | i
CN1CCN(c2sc(S(C)(=O)=O)nc2S(=O)(=O)c2ccc(Cl)cc2)CC1 | i | i | i | i | i
COC(=O)c1ccc2c(CCO)c[nH]c2c1 | i | i | i | i | i
O=c1sc(Nc2ccccc2)nc2ccccc12 | i | i | i | i | i
Cc1cccc(N(C(=O)c2snc(C(N)=O)c2N)C(C(=O)NCC2CCCO2)c2cccs2)c1 (configuration not stated) | i | i | i | i | -4.73
COc1ccc(-n2c(O)c(/C=N/Nc3nc(C)cc(C)n3)c3ccccc3c2=O)cc1OC | i | i | i | i | i
Cc1ccsc1/C=C/c1ccc2cccc(O)c2n1 | i | i | i | i | -5
C=CCn1c(SCC(=O)N2CCOCC2)nnc1C(C)NC(=O)c1ccccc1 (configuration not stated) | i | i | i | i | -5.36
